The results in this text go back to ChEMBL document CHEMBL4321802, “Antioxidant-Conjugated 1,2,4-Triazolo[4,3-a]pyrazin-3-one Derivatives: Highly Potent and Selective Human A2A Adenosine Receptor Antagonists Possessing Protective Efficacy in Neuropathic Pain” (J Med Chem, 2019).

For series [1], the target named is T1, Adenosine receptor A1 (Homo sapiens, UniProt P30542).
T1 sequence (P30542 whole entry): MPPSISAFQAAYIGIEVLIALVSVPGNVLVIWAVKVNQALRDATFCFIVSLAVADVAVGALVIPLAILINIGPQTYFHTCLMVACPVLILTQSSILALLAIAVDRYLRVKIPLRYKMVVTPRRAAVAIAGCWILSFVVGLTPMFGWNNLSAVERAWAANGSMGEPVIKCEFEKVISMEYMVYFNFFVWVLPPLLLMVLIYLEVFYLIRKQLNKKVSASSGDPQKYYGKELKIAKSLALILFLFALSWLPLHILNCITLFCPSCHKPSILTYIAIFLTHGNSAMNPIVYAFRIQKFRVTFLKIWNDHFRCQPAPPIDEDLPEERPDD
In words: Displacement of [3H]CCPA from human adenosine A1 receptor expressed in CHO cell membranes by radioligand competition assay. The essentials:
(§1)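 Membranes from stably transfected CHO cells were made by 1000 g, then 100 000g spins. hA1 used 1.0 nM [³H]CCPA in 50 mM Tris/HCl pH 7.4. hA3 used 1.0 nM [³H]HEMADO in 50 mM Tris/HCl, 10 mM MgCl2, 1 mM EDTA, pH 8.25. Ki from competition curves, each concentration tested three to five times in triplicate, mean ± S.E.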

Series [2] has as its target T2, Adenosine receptor A2a (Homo sapiens, UniProt P29274). Put plainly: Displacement of [3H]NECA from human adenosine A2A receptor expressed in CHO cell membranes by radioligand competition assay. (Loss of bound radioactivity is the signal in a displacement assay; it reports binding, not function.)
Series [3] concerns the target T3, Adenosine receptor A3 (Homo sapiens, UniProt P0DMS8).
T3 sequence (P0DMS8 whole entry): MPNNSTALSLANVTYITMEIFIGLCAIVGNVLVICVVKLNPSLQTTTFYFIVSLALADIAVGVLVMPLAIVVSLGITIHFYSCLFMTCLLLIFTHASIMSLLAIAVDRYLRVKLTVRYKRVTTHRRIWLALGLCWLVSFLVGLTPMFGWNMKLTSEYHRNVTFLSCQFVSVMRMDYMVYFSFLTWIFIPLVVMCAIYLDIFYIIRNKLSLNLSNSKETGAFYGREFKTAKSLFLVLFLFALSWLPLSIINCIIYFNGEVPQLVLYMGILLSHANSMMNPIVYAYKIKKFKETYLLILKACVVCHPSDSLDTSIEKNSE
In words: Displacement of [3H]HEMADO from human adenosine A3 receptor expressed in CHO cell membranes by radioligand competition assay. An outline of the steps: as §1

The target of series [4] is T4, Adenosine receptor A2b (Homo sapiens, UniProt P29275).
T4 sequence (P29275 whole entry): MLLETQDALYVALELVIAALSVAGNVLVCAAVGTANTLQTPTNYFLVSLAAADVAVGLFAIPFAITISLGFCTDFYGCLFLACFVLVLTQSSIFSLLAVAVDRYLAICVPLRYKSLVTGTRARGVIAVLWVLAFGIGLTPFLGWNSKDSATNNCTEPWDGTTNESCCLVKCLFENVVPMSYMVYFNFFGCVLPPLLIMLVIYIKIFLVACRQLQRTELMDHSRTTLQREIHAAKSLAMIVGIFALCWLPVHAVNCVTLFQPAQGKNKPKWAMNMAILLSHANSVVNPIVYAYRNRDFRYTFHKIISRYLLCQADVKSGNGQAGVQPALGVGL
Put plainly: Antagonist activity at human adenosine A2B receptor expressed in CHO cells assessed as inhibition of NECA-stimulated adenylyl cyclase activity by Glo-sensor cAMP assay. The format is functional, cell-based. The essentials:
(§2)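 CHO cells stably expressing hA2A or hA2B AR and transiently the GloSensor cAMP biosensor. Cells were equilibrated 2 h at rt in CO2-independent medium with 3% v/v GloSensor reagent and 10% FBS. Compounds at graded concentrations were tested against NECA-induced cAMP rise; luminescence as % of maximal RLU. IC50 from nonlinear regression. Three to five runs in triplicate, mean ± S.E.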
For orientation: Cyclic AMP is a second messenger, typically raised through Gs and lowered through Gi signalling.

The target in series [5] is T2, Adenosine receptor A2a. Put plainly: Antagonist activity at human adenosine A2A receptor expressed in CHO cells assessed as inhibition of NECA-stimulated adenylyl cyclase activity by Glo-sensor cAMP assay. The format is functional, cell-based. The essentials:
as §2

For series [6], the system named is Microglia. In words: Neuroprotective activity against 10 uM Oxaliplatin-induced neurotoxicity in Sprague-Dawley rat microglia assessed as cell viability at 10 uM incubated fro 24 hrs by MTT assay (reference value: 33.2 +/- 1.3%). The format is functional. A general note: Tetrazolium assays rely on reduction of a dye to a coloured formazan, in cell work by metabolically active cells.

Series [7] relates to Microglia. In words: Neuroprotective activity against 30 uM Oxaliplatin-induced neurotoxicity in Sprague-Dawley rat microglia assessed as cell viability at 10 uM incubated fro 24 hrs by MTT assay (reference value: 19.1 +/- 0.8%). It is filed as functional.
Series [8] relates to Microglia. In words: Antioxidant activity in Sprague-Dawley rat microglia assessed as suppression of oxaliplatin-dependent increase in superoxide dismutase-inhibitable superoxide anion generation at 10 uM incubated for 4 hrs in presence of oxaliplatin by spectrophotometry based cytochrome c assay. It is filed as functional, cell-based. The essentials:
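Primary neonatal (P1–P3) Sprague–Dawley rat cortical microglia (95–98% Iba1-positive), grown to confluence at 5×10⁵/well. Cells incubated 4 h at 37 °C in serum-free DMEM with cytochrome c (1 mg/ml), ± 100 µM oxaliplatin, ± compounds at 10 µM. Absorbance at 550 nm, minus the value with bovine SOD (300 mU/ml). O2•− calculated with ε 2.1×10⁴ M⁻¹ cm⁻¹, as µM/mg protein/4 h. Three experiments, mean ± SEM.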

Series [9] relates to Microglia. Put plainly: Antioxidant activity in Sprague-Dawley rat microglia assessed as suppression of oxaliplatin-induced reduction in catalase activity at 10 uM incubated for 24 hrs in presence of oxaliplatin by Amplex red dye based assay. It is filed as functional, cell-based. The essentials:
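Primary rat microglia (5·10⁵ cells/well) exposed 24 h to oxaliplatin 10 µM ± compounds at 10 µM. Cells washed, scraped in PBS, freeze-thawed and spun 13,000×g for 10 min at 4 °C. Catalase read in the supernatant with an Amplex Red kit, normalised to BCA protein; untreated control set to 100%. Three experiments, mean ± SEM.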

For series [10], the system named is Mus musculus. In words: Analgesic activity in CD1 albino mouse model of oxaliplatin-induced neuropathy hypersensitivity assessed as increase pain threshold at 10 to 30 mg/kg, po dosed from day 14 post oxaliplatin challenge and measured after 15 to 45 mins post dose by cold plate test. It is filed as functional, organism-based. An outline of the steps:
(§3)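 Male CD-1 mice (22–25 g) given oxaliplatin 2.4 mg kg⁻¹ i.p. in 5% glucose on days 1-2, 5-9 and 12-14; controls got vehicle. On day 14, compounds suspended in 1% carboxymethylcellulose were given once p.o. Cold plate held at 4 °C ± 1 °C; latency to first hind-paw licking/lifting recorded, 60 s cut-off. Mean ± SEM, two experimental sets; one-way ANOVA with Bonferroni.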

In series [11] the target is Adenosine receptor A2a (Rattus norvegicus, UniProt P30543). Put plainly: Displacement of [3H]NECA from rat adenosine A2A receptor expressed in CHO cell membranes by radioligand competition assay.
Series [12] can be described thus: Half life in 50 mM Tris buffer. It is filed as physicochemical. The essentials: (§4)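 Compounds incubated at 37 °C in 50 mM Tris buffer pH 7.4 or in pooled healthy-volunteer human plasma (stored -80 °C). Concentration followed over time by LC-MS/MS; t1/2 taken from the decay rate of ln(concentration) versus time. Half-lives above 240 min cannot be resolved and are given as ≥240. Ketoprofen ethyl ester served as plasma-activity reference.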

The nature of series [13]: Half life in human plasma. The format is ADME, cell-free. The essentials:
as §4

The test system of series [14] is Mus musculus. In words: Analgesic activity in CD1 albino mouse model of oxaliplatin-induced neuropathy hypersensitivity assessed as increase pain threshold at 0.03 mg/kg, po dosed from day 14 post oxaliplatin challenge and measured after 30 to 60 mins post dose by cold plate test. It is filed as functional, organism-based. An outline of the steps:
as §3

For series [15], the system named is Mus musculus. In words: Analgesic activity in CD1 albino mouse model of oxaliplatin-induced neuropathy hypersensitivity assessed as increase pain threshold at 1 to 10 mg/kg, po dosed from day 14 post oxaliplatin challenge and measured after 30 to 60 mins post dose by cold plate test. It is filed as functional, organism-based. An outline of the steps:
as §3

Series [16] concerns Mus musculus. Put plainly: Analgesic activity in CD1 albino mouse model of oxaliplatin-induced neuropathy hypersensitivity assessed as increase pain threshold at 4 mg/kg, po dosed from day 14 post oxaliplatin challenge and measured up to 90 mins post dose by cold plate test. It is filed as functional, organism-based. The essentials: as §3
The test system of series [17] is Mus musculus. Put plainly: Analgesic activity in CD1 albino mouse model of oxaliplatin-induced neuropathy hypersensitivity assessed as increase pain threshold at 40 mg/kg, po dosed from day 14 post oxaliplatin challenge and measured up to 90 mins post dose by cold plate test. The format is functional, organism-based. An outline of the steps:
as §3

Calls of active or inactive are those of the source.

T2 sequence (P29274 whole entry): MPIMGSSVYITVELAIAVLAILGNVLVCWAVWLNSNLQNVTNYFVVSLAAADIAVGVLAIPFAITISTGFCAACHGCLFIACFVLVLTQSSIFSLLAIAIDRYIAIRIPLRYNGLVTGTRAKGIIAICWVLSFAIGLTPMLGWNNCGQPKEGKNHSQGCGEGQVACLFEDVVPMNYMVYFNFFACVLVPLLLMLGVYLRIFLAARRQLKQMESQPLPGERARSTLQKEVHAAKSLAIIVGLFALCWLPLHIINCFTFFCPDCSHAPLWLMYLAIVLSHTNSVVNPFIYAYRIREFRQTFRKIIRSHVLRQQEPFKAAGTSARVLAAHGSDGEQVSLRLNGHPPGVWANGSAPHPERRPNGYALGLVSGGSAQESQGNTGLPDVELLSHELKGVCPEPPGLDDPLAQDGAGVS
Chain of Adenosine receptor A2a (Rattus norvegicus, UniProt P30543) (P30543 whole entry): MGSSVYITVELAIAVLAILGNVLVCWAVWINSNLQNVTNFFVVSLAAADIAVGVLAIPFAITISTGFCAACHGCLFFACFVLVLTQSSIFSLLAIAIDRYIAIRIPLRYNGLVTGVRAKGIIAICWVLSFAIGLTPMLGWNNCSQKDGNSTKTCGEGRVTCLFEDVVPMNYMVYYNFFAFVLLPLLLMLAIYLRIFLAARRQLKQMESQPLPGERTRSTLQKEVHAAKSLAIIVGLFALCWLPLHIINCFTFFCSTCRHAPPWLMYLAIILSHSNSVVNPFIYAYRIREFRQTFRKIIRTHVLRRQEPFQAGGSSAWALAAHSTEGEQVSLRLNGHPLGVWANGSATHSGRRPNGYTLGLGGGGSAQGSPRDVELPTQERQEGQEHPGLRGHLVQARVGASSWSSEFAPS

As usually defined, the Ki is the dissociation constant of the complex between target and ligand, obtained from inhibition or displacement. The term IC50 denotes the midpoint of a concentration-inhibition curve. The half-life is how long it takes for the measured level to halve. Low values mean fast loss, high ones slow loss. In the case of `CC(C)(C)c1cc(C(=O)NCCC(=O)Nc2ccc(-c3cn4c(=O)n(-c5ccccc5)nc4c(N)n3)cc2)cc(C(C)(C)C)c1O`, the inhibition constant Ki in [1] was > 30000 nM; in [2], 54.5 nM; in series [3], > 30 µM; in series [11], 86 nM. The values for the IC50 in [4] and in [5] were > 30 µM and 263 nM, respectively. For the same compound, the Activity is reported as 43.5% in series [6] and 30.6% in series [7]. Besides, the result in series [8], in series [9] and in series [10] was Active. For the same compound, the half-life in series [12] and in series [13] was ≥ 240 min each time.
With `Nc1nc(-c2ccc(OCCNC(=O)CCCCC3CCSS3)cc2)cn2c(=O)n(-c3ccccc3)nc12` (centres undefined), the inhibitory constant (Ki) in series [1] was determined as 379 nM; in series [2], 2.4 nM; in series [3], 4.1 µM; in series [11] it was 9 nM. In addition, the IC50 in series [4] is > 30 µM; in series [5], 116 nM. Further, the figures for the Activity in series [6], in [7] and in series [15] were 54.5%, 34.2% and “Dose-dependent effect”, respectively. The result in [8], in series [9] and in series [14] was Active. Also, the half-life in series [12] and in series [13] was ≥ 240 min each time.
`O=C(O)CCCCC1CCSS1` (centres undefined): the outcome in [16] and in series [17] was inactive.
